pIC50: −log10 of the molar value. Structures can show the parent of a compound that is named as a salt. The source made the active and inactive calls. No cut-off for these calls is given here.

The species named for one assay is Rattus norvegicus. Description: Inhibition of aniline hydroxylase activity of mixed function oxidase system in Wistar rat liver microsomes assessed as conversion of aniline to p-aminophenol at 10^-3 M after 10 mins. For orientation: Microsomes from liver hold many membrane-bound enzymes, among them those of drug oxidation.
Assay [1] in a line: Inhibition of aminopyrine demethylase activity of mixed function oxidase system in Wistar rat liver microsomes assessed as conversion of aminopyrine to 4-aminoantipyrine after 20 mins. The settings on record: read-out: I50. In short, it runs like this: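 Microsomes from phenobarbitone-pretreated male Wistar rats, with the same NADPH-generating cofactors. Incubation in 3.0 mL containing aminopyrine 1.5 μmol and 5.6 mg protein in pH 7.4 phosphate, 20 min. 4-Aminoantipyrine formed was assayed. Benzyl ethers added in DMSO; other inhibitors usually in water. I50 taken from 5–7 inhibitor levels, means of duplicates.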

Assay [2] is described as follows: Inhibition of aniline hydroxylase activity of mixed function oxidase system in Wistar rat liver microsomes assessed as conversion of aniline to p-aminophenol after 10 mins. To be noted: read-out: I50.
In assay [3] the test system is Mus musculus. Description: In vivo inhibition of mixed function oxidase system in mouse assessed as prolongation of hexobarbital-induced sleeping time at 100 mg/kg, ip pretreated for 10 mins followed by hexobarbital-challenge relative to control. Details: scale not given: the % may be the effect or the level left. The settings on record: route intraperitoneal.
Assay [4] relates to Mus musculus. Description: In vivo inhibition of mixed function oxidase system in mouse assessed as increase in zoxazolamine-induced paralysis time at 100 mg/kg, ip pretreated for 10 mins followed by zoxazolamine-challenge relative to control. Also on record: scale not given: the % may be the effect or the level left. To be noted: route intraperitoneal.

As to `CCC(=O)c1ccc(OC)cc1O`, the inhibition entry in the assay listed under Rattus norvegicus is “inactive”. Also, in assay [1], the pIC50 was 3.77.

Consider `O=Cc1ccc(O)cc1O`, for which the values for the pIC50 in assay [2] and in assay [1] were 2.85 and 2.96, respectively.

`CCCC(C(=O)OCCN(CC)CC)(c1ccccc1)c1ccccc1` [PROADIFEN HYDROCHLORIDE]: the pIC50 is 3.54 in assay [2] and 5.22 in assay [1].

On to `CCC(=O)c1ccc(O)cc1O`, for which the pIC50 in assay [2] was 3.12; in assay [1], 3.80.

With `CCCCOCCOCCOCc1cc2c(cc1CCC)OCO2` [PIPERONYL BUTOXIDE], the pIC50 in assay [2] and in assay [1] was 3.38 in each case.

Take `CC(=O)c1ccccc1O`: the pIC50 in assay [2] was 3.41; in assay [1], 3.49.

Take `COc1cccc(O)c1C(C)=O`: the pIC50 in assay [2] was 3.70; in assay [1], 4.05. Moreover, the Activity with Mus musculus [3] was found to be 233%.

Consider `CC(=O)c1ccc(O)cc1O`, for which the Activity in the assay on Mus musculus [4] stood at 77%; with Mus musculus [3], 127%. The pIC50 in assay [2] is 3.15; in assay [1], 3.28.

`CC(=O)c1c(O)cccc1OCc1ccccc1`: the Activity in the assay with Mus musculus [4] was determined as 156%; in the assay on Mus musculus [3], 170%. Besides, the pIC50 in assay [2] was 3.72; in assay [1] it was 4.10.

For `CC(=O)c1c(O)cccc1O`, the Activity in the assay on Mus musculus [4] is on record as 164%; in the assay with Mus musculus [3], 190%. Besides, the pIC50 in assay [2] is 3.68; in assay [1], 3.85.

For the molecule `O=Cc1c(O)cccc1O`, the pIC50 was 3.70 in assay [2] and 3.19 in assay [1].

The values are drawn from ChEMBL document CHEMBL3271933, “Inhibitors of hepatic mixed function oxidase. 3. Inhibition of hepatic microsomal aniline hydroxylase and aminopyrine demethylase by 2,6- and 2,4-dihydroxyphenyl alkyl ketones and related compounds” (J Med Chem, 1977).
